Tests used:
[1] = biological target: hA2AAR (Homo sapiens, UniProt P29274); assay: Radioligand binding at hA2AAR; conditions: 4a versus truncated 4′-thioadenosine derivative 2
[2] = biological target: T1, hA3AR (Homo sapiens, UniProt P0DMS8); assay: cAMP functional assay at the hA3AR expressed in CHO cells; format: cell-based; conditions: for functional behaviour at hA3AR: cAMP assay, CHO cells; for Emax at 10 µM: CHO, read-out: maximal stimulation of cAMP formation / % activation relative to the full agonist 16 (= 100%)
T1 sequence (P0DMS8 1-318): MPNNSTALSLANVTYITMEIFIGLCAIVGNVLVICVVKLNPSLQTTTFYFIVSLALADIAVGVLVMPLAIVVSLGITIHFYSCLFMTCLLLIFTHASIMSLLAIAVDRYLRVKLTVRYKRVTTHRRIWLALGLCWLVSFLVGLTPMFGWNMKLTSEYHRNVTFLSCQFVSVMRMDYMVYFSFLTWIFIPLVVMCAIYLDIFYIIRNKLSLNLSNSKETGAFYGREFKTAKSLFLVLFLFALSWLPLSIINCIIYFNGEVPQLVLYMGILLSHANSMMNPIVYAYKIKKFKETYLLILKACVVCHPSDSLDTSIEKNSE
Method in brief: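 Recombinant hA3AR-CHO cells, plated 24 h, washed with DMEM/50 mM HEPES pH 7.4. Treated with agonists and/or test compound plus rolipram (10 μM) and adenosine deaminase (3 units/mL); forskolin (10 μM) added at 45 min, incubation continued 15 min. Lysed with ice-cold 0.1 M HCl. cAMP quantified by PKA competition with [3H]cAMP (2 nM), GF/C filtration, scintillation, against cAMP standard curve. Mean ± SEM.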

[3] = system: A1, A2A, and A3ARs; conditions: read-out: EC50 for activation of A1, A2A, and A3ARs; ref [5]; cited from earlier work
[4] = system: A2BAR; conditions: read-out: EC50 for activation of A2BAR; ref [5]; cited from earlier work

Sequence of hA2AAR (P29274 whole entry, the tested form may be a part): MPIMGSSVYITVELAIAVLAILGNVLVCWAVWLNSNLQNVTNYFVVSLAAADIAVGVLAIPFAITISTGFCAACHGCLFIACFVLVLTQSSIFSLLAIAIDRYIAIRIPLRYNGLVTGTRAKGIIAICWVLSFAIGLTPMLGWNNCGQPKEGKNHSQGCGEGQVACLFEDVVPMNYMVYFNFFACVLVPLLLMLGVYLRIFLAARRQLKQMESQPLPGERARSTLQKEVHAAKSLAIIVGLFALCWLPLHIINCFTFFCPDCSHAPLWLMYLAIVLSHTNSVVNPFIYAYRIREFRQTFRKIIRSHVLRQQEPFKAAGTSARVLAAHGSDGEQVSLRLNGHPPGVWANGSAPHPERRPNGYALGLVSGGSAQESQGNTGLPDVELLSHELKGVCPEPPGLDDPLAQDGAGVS

SMILES	functional behaviour at hA3AR [2]	Emax at 10 µM [2] [%]	further results
CCCCC#Cc1nc(N)c2ncn([C@H]3[C@H](O)[C@H](O)[C@@H]4C[C@@H]43)c2n1 [4a, (1R,2R,3S,4R,5S)-4-(6-Amino-2-(hex-1-ynyl)-9H-purin-9-yl)bicyclo[3.1.0]hexane-2,3-diol]	–	–	fold less potent than 2 in binding affinity at the hA2AAR [1]: 14 fold and ≈ 14 fold
CCCCC#Cc1nc(NC)c2ncn([C@H]3[C@H](O)[C@H](O)[C@@H]4C[C@@H]43)c2n1 [4b]	partial agonist	–	–
CCCCC#Cc1nc(NCC)c2ncn([C@H]3[C@H](O)[C@H](O)[C@@H]4C[C@@H]43)c2n1 [4c, (1R,2R,3S,4R,5S)-4-(6-(ethylamino)-2-(hex-1-ynyl)-9H-purin-9-yl)bicyclo[3.1.0]hexane-2,3-diol]	partial agonists	15.5 ± 6.7	–
CCCCC#Cc1nc(NC2CC2)c2ncn([C@H]3[C@H](O)[C@H](O)[C@@H]4C[C@@H]43)c2n1 [4d, (1R,2R,3S,4R,5S)-4-(6-(Cyclopropylamino)-2-(hex-1-ynyl)-9H-purin-9-yl)bicyclo[3.1.0]hexane-2,3-diol]	partial agonists	19.8 ± 4.6	–
CCCCC#Cc1nc(NC2CCCC2)c2ncn([C@H]3[C@H](O)[C@H](O)[C@@H]4C[C@@H]43)c2n1 [4e, (1R,2R,3S,4R,5S)-4-(6-(Cyclopentylamino)-2-(hex-1-ynyl)-9H-purin-9-yl)bicyclo[3.1.0]hexane-2,3-diol]	partial agonists	27.1 ± 14.6	–
CCCCC#Cc1nc(NCc2cccc(I)c2)c2ncn([C@H]3[C@H](O)[C@H](O)[C@@H]4C[C@@H]43)c2n1 [4f, (1R,2R,3S,4R,5S)-4-(6-(3-Iodobenzylamino)-2-(hex-1-ynyl)-9H-purin-9-yl)bicyclo[3.1.0]hexane-2,3-diol]	antagonists	–	–
CCCCC#Cc1nc(NCc2cccc(Br)c2)c2ncn([C@H]3[C@H](O)[C@H](O)[C@@H]4C[C@@H]43)c2n1 [4g, (1R,2R,3S,4R,5S)-4-(6-(3-Bromobenzylamino)-2-(hex-1-ynyl)-9H-purin-9-yl)bicyclo[3.1.0]hexane-2,3-diol]	antagonists	–	–
CCCCC#Cc1nc(NCc2cccc(Cl)c2)c2ncn([C@H]3[C@H](O)[C@H](O)[C@@H]4C[C@@H]43)c2n1 [4h, (1R,2R,3S,4R,5S)-4-(6-(3-Chlorobenzylamino)-2-(hex-1-ynyl)-9H-purin-9-yl)bicyclo[3.1.0] hexane-2,3-diol]	antagonists	–	–
CCCCC#Cc1nc(NCc2cccc(F)c2)c2ncn([C@H]3[C@H](O)[C@H](O)[C@@H]4C[C@@H]43)c2n1 [4i, (1R,2R,3S,4R,5S)-4-(6-(3-Fluorobenzylamino)-2-(hex-1-ynyl)-9H-purin-9-yl)bicyclo[3.1.0] hexane-2,3-diol]	partial agonists	18.9 ± 7.5	–

From paper PMC3954500 (Journal of Medicinal Chemistry, 2014)
